In ChEMBL document CHEMBL1140574, “Design, synthesis, and antimalarial activity of structural chimeras of thiosemicarbazone and ferroquine analogues” (Bioorg Med Chem Lett, 2007):
Calls of active or inactive are those of the source. No cut-off for these calls is given here.

Experiments:
Falcipain 2 = target: T1, Falcipain 2 (Plasmodium falciparum, UniProt Q9N6S8); assay: Inhibition of Plasmodium falciparum W2 recombinant falcipain-2 activity
T1 sequence (Q9N6S8 whole entry): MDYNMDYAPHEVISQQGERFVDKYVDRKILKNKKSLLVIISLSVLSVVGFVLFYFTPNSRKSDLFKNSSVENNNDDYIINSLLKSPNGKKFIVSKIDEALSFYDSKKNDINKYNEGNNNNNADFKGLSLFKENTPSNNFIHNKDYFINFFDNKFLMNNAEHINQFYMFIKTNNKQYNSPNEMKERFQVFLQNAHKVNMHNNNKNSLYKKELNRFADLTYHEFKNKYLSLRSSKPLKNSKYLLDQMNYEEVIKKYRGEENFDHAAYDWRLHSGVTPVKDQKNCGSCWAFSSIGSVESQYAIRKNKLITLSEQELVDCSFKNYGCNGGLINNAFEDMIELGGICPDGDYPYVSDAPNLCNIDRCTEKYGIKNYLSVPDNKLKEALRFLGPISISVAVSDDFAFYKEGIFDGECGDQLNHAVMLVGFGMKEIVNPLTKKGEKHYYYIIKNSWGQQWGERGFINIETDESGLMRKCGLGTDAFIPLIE

Plasmodium falciparum [1] = assay: Antimalarial activity against chloroquine-sensitive Plasmodium falciparum 3D7; type: functional, organism-based
In short: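 Parasites kept in RPMI 1640 with 10% human serum, 25 mM Hepes, 25 mM NaHCO3, in A-positive human erythrocytes at 37 °C (10% O2, 5% CO2, 85% N2, 95% humidity). Twofold serial dilutions, final 0.01 to 200 µM, in 1% DMSO/RPMI; 42 h incubation. [3H]hypoxanthine uptake measured by scintillation after freeze-thaw lysis and filter harvest; IC50 by nonlinear regression of log-dose/response curves.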

Plasmodium falciparum [2] = assay: Antimalarial activity against Plasmodium falciparum W2 as food vacuole abnormality; type: functional, organism-based
Plasmodium falciparum [3] = assay: Antimalarial activity against chloroquine-resistant Plasmodium falciparum FCR3; type: functional, organism-based
In short: (§1)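 Parasites cultured in A-positive human erythrocytes in RPMI 1640 with 10% human serum, 25 mM Hepes, 25 mM NaHCO3, 37 °C, 10% O2/5% CO2/85% N2. Compounds dissolved in DMSO 1% in RPMI, twofold serial dilutions, final […]; 42 h incubation; [3H]hypoxanthine uptake read by scintillation after freeze-thaw lysis; IC50 by nonlinear regression of log-dose/response curves.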

Plasmodium falciparum [4] = assay: Antimalarial activity against chloroquine-resistant Plasmodium falciparum Bre1; type: functional, organism-based; in short: as §1
Plasmodium falciparum [5] = assay: Antimalarial activity against chloroquine-resistant Plasmodium falciparum W2; type: functional, organism-based; in short: as §1

IC50 (Falcipain 2) [µM]	IC90 (Plasmodium falciparum [1]) [µM]	SMILES	Activity (Plasmodium falciparum [2])	IC90 (Plasmodium falciparum [3]) [µM]	IC90 (Plasmodium falciparum [4]) [µM]	IC90 (Plasmodium falciparum [5]) [µM]
> 20	1.4	C/C(=N\NC(=S)NCCCNc1ccnc2cc(Cl)ccc12)c1ccc(Cl)c(Cl)c1	–	–	–	–
4.42	2.4	C/C(=N\NC(=S)NCCNc1ccnc2cc(Cl)ccc12)c1ccc(Cl)c(Cl)c1	Active	–	–	–

More lines, now with the values behind:

SMILES	IC50 (Falcipain 2) [µM]	IC90 (Plasmodium falciparum [1]) [µM]	Activity (Plasmodium falciparum [2])	IC90 (Plasmodium falciparum [3]) [µM]	IC90 (Plasmodium falciparum [4]) [µM]	IC90 (Plasmodium falciparum [5]) [µM]
C/C(=N\NC(=S)NCCCNc1ccnc2cc(Cl)ccc12)c1ccc(Br)cc1	> 20	25.8	–	–	–	–
C/C(=N\NC(=S)NCCNc1ccnc2cc(Cl)ccc12)c1ccc(Br)cc1	12.9	26.3	–	–	–	–
CCN(CC)CCCC(C)Nc1ccnc2cc(Cl)ccc12 (stereo not drawn) [CHLOROQUINE]	–	0.0417	–	1.18	0.722	0.992
